In brackets after ≈: the same amount, converted by molar mass. Activity calls are given as the source filed them. The calls are words filed in the database; no cut-off is given here.
Assays:
[1] = tested on: Staphylococcus aureus; assay: Bactericidal activity against methicillin-resistant Staphylococcus aureus ATCC 33591 for 10 mins to 2 hrs by time kill assay; assay type: functional
How it was run: (§1)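 MRSA grown to mid-log in TSB was diluted to 10^6 CFU/mL. […] Samples were diluted 10^2–10^4-fold and plated on TSB agar. CFU were counted after overnight incubation at 37 °C and plotted against time.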

[2] = tested on: Enterococcus faecalis; assay: Antibacterial activity against vancomycin resistant Enterococcus faecalis ATCC 700802 after 16 to 20 hrs by two fold serial dilution method; assay type: functional
How it was run: (§2)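 Broth MIC: the lowest concentration giving complete growth inhibition after 20 h. Run at least three times, in duplicate each time.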

[3] = tested on: Klebsiella pneumoniae; assay: Antibacterial activity against Klebsiella pneumoniae ATCC 13383 after 16 to 20 hrs by two fold serial dilution method; assay type: functional
How it was run: (§3)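 MIC as lowest concentration giving complete inhibition of growth after 20 h; at least three independent experiments, each in duplicate.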

[4] = tested on: Pseudomonas aeruginosa; assay: Antibacterial activity against Pseudomonas aeruginosa ATCC 27853 after 16 to 20 hrs by two fold serial dilution method; assay type: functional; how it was run: as §3
[5] = Cytotoxicity against human K562 cells assessed as cell viability at 25 ug/ml after 24 hrs by MTT assay; assay type: toxicity, cell-based; conditions: k562, 24 h
How it was run: (§4)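 Cells seeded at 5×10^4 per well and left 12 h, then exposed 24 h to compound at 100, 50, 25, 12.5 or 6.25 μg/mL diluted in medium. Medium replaced, MTT added for 4 h, solubilized 12 h at 37 °C, A550 read; viability % = (A − Ablank)/(Acontrol − Ablank) × 100. Run at least three times.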

[6] = tested on: Staphylococcus aureus; assay: Bactericidal activity against methicillin-resistant Staphylococcus aureus ATCC 33591 at 25 to 50 ug/ml for 10 mins to 2 hrs by time kill assay; assay type: functional; how it was run: as §1
[7] = Hemolytic activity in human RBC after 1 hr; assay type: ADME, cell-based, Erythrocyte; conditions: human red blood cells
How it was run: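 Fresh K2EDTA human RBCs, PBS-washed, as 5% v/v suspension mixed 1:1 with compound dilutions, 37 °C for 1 h. Supernatant after centrifugation diluted in PBS, A540 read. % hemolysis relative to 2% Triton X-100 (positive) and PBS (negative). At least three runs, each in duplicate.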

[8] = tested on: Escherichia coli; assay: Antibacterial activity against Escherichia coli ATCC 25922 after 16 to 20 hrs by two fold serial dilution method; assay type: functional; how it was run: as §3
[9] = tested on: Staphylococcus aureus; assay: Antibacterial activity against methicillin-resistant Staphylococcus aureus ATCC 33591 after 16 to 20 hrs by two fold serial dilution method; assay type: functional; how it was run: as §2
[10] = tested on: Staphylococcus epidermidis; assay: Antibacterial activity against methicillin-resistant Staphylococcus epidermidis RP62A after 16 to 20 hrs by two fold serial dilution method; assay type: functional; how it was run: as §2
[11] = Cytotoxicity against human HK2 cells assessed as cell viability at 25 ug/ml after 24 hrs by MTT assay; assay type: toxicity, cell-based; conditions: hk-2, 24 h; how it was run: as §4
[12] = tested on: Staphylococcus aureus; assay: Antibacterial activity against methicillin-resistant Staphylococcus aureus ATCC 33591 at 0.5 times MIC after 14 passages; assay type: functional
How it was run: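 Resistance passaging: the starting MIC was measured as in the MIC assay. Bacteria from the 1/2 MIC well seeded the next day's assay. Repeated daily for 14 passages.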

[13] = tested on: Staphylococcus aureus; assay: Bactericidal activity against methicillin-resistant Staphylococcus aureus ATCC 33591 assessed as disruption of bacterial membrane at 25 ug/ml after 2 hrs by DAPI staining based fluorescence microscopy; assay type: functional
How it was run: (§5)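 Mid-log MRSA was exposed to compound at 37 °C for 2 h, pelleted and washed three times in PBS. Cells were stained sequentially with PI (5 µg/mL) and DAPI (10 µg/mL), 15 min each on ice in the dark. Imaged with a 100× oil objective; DAPI channel 460 nm, PI channel 620 nm.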

[14] = tested on: Staphylococcus aureus; assay: Bactericidal activity against methicillin-resistant Staphylococcus aureus ATCC 33591 assessed as disruption of bacterial membrane at 25 ug/ml after 2 hrs by propidium iodide staining based fluorescence microscopy; assay type: functional; how it was run: as §5
[15] = Cytotoxicity against human K562 cells assessed as cell viability after 24 hrs by MTT assay; assay type: toxicity, cell-based; how it was run: as §4
[16] = Cytotoxicity against human HK2 cells assessed as cell viability after 24 hrs by MTT assay; assay type: toxicity, cell-based, HK-2; how it was run: as §4

Row | Structure (SMILES) | Activity [1] | MIC [2] [µg/mL] | MIC [3] [µg/mL] | MIC [4] [µg/mL] | Activity [5] | Activity [6] | HC50 at 1 h [7] [µg/mL] | MIC [8] [µg/mL] | MIC [9] [µg/mL] | MIC [10] [µg/mL] | Activity [11] | Activity [12] | Activity [13] | Activity [14] | IC50 at 24 h [15] [µg/mL] | IC50 at 24 h [16] [µg/mL]
1 | NCCCC[C@H](NC(=O)[C@@H](N)CCCCN)C(=O)N[C@@H](Cc1ccccc1)CN(CC(=O)NCC12CC3CC(CC(C3)C1)C2)C(=O)CC12CC3CC(CC(C3)C1)C2 | Dose-dependent effect | 6.25 (≈ 7.93 µM) | > 25 | 6.25 (≈ 7.93 µM) | Non-Toxic | Active | 280 | 6.25 (≈ 7.93 µM) | 1.56 (≈ 1.98 µM) | 3.12 (≈ 3.96 µM) | Non-Toxic | Active | Active | Active | – | –
2 | CC(C)(C)c1ccc(CNC(=O)CN(C[C@H](Cc2ccccc2)NC(=O)[C@@H](N)CCCCN)C(=O)CC23CC4CC(CC(C4)C2)C3)cc1 | – | 6.25 (≈ 9.5 µM) | 6.25 (≈ 9.5 µM) | 6.25 (≈ 9.5 µM) | Non-Toxic | – | 120 | 6.25 (≈ 9.5 µM) | 6.25 (≈ 9.5 µM) | 3.12 (≈ 4.74 µM) | Non-Toxic | – | – | – | – | –
3 | NCCCC[C@H](NC(=O)[C@@H](N)CCCN)C(=O)N[C@@H](Cc1ccccc1)CN(CC(=O)NCC12CC3CC(CC(C3)C1)C2)C(=O)CC12CC3CC(CC(C3)C1)C2 | – | 6.25 (≈ 8.07 µM) | > 25 | 6.25 (≈ 8.07 µM) | Non-Toxic | – | 200 | 6.25 (≈ 8.07 µM) | 3.12 (≈ 4.03 µM) | 3.12 (≈ 4.03 µM) | Non-Toxic | – | – | – | – | –
4 | NCCCC[C@H](N)C(=O)N[C@@H](Cc1ccccc1)CN(CC(=O)NCc1ccc(C(F)(F)F)cc1)C(=O)CC12CC3CC(CC(C3)C1)C2 | – | 6.25 (≈ 9.33 µM) | 6.25 (≈ 9.33 µM) | 12.5 (≈ 18.7 µM) | Non-Toxic | – | 200 | 6.25 (≈ 9.33 µM) | 6.25 (≈ 9.33 µM) | 3.12 (≈ 4.66 µM) | Non-Toxic | – | – | – | – | –
5 | NCCCC[C@@H](CN(CC(=O)NCc1cccc2ccccc12)C(=O)CCCN)NC(=O)c1ccc2ccccc2c1 | – | 25 (≈ 44 µM) | > 50 | > 50 | – | – | – | > 50 | 25 (≈ 44 µM) | 25 (≈ 44 µM) | – | – | – | – | – | –
6 | CCCCCCCCCC(=O)N[C@@H](Cc1c[nH]c2ccccc12)C(=O)N[C@@H](CC(N)=O)C(=O)N[C@@H](CC(=O)O)C(=O)N[C@@H]1C(=O)NCC(=O)N[C@@H](CCCN)C(=O)N[C@@H](CC(=O)O)C(=O)N[C@H](C)C(=O)N[C@@H](CC(=O)O)C(=O)NCC(=O)N[C@H](CO)C(=O)N[C@@H]([C@H](C)CC(=O)O)C(=O)N[C@@H](CC(=O)c2ccccc2N)C(=O)O[C@@H]1C [DAPTOMYCIN] | – | 1 (≈ 0.617 µM) | > 50 | > 50 | – | – | – | > 50 | 0.5 (≈ 0.309 µM) | 0.5 (≈ 0.309 µM) | – | – | – | – | – | –
7 | N=C(N)NCCC[C@H](N)C(=O)N[C@@H](Cc1ccccc1)CN(CC(=O)NCc1cccc2ccccc12)C(=O)c1ccc2ccccc2c1 | – | 25 (≈ 38 µM) | 25 (≈ 38 µM) | 25 (≈ 38 µM) | – | – | 300 | 50 (≈ 76 µM) | 25 (≈ 38 µM) | 12.5 (≈ 19 µM) | – | – | – | – | > 100 | > 100
8 | NCCCC[C@H](N)C(=O)N[C@@H](Cc1ccccc1)CN(CC(=O)NCc1cccc2ccccc12)C(=O)c1ccc2ccccc2c1 | – | 25 (≈ 39.7 µM) | 25 (≈ 39.7 µM) | 12.5 (≈ 19.8 µM) | Non-Toxic | – | 290 | 25 (≈ 39.7 µM) | 25 (≈ 39.7 µM) | 12.5 (≈ 19.8 µM) | Non-Toxic | – | – | – | – | –

Reference: ChEMBL document CHEMBL3853323, “Small Antimicrobial Agents Based on Acylated Reduced Amide Scaffold” (J Med Chem, 2016)
